Consider 19 compounds from ChEMBL document CHEMBL3580596, “Discovery of Multitarget Antivirals Acting on Both the Dengue Virus NS5-NS3 Interaction and the Host Src/Fyn Kinases” (J Med Chem, 2015).

In general, EC50 refers to the concentration giving half of the maximal effect. As usually defined, the inhibition is the change of the read-out against control, counted positive when it falls. The CC50 is the concentration giving 50% cytotoxicity.

Calls of active or inactive are those of the source. The rule behind the calls is not given here. Bounds are passed on as bounds.

The subject of data set [1] is dengue virus type 2. Description: Antiviral activity against DENV serotype 2 strain New Guinea V infected in African green monkey Vero B cells assessed as inhibition of virus-induced cytopathogenic effect after 7 days. Type of data set: functional, organism-based. A digest of the protocol: (§1)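 Vero-B cells, 7×10^3/well, adhered overnight, then given 1:2 serial dilutions (start 100 μg/mL) plus 100 CCID50 DENV-2 NGC (virus grown in C6/36 cells) in MEM with 2% FBS. After 7 days, fixed with ethanol and stained with 1% methylene blue. EC50 for 50% inhibition of virus-induced CPE comes from microscopic scoring of each well.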
For orientation: Protection from cytopathic effect is a common read-out in antiviral testing.

The target of data set [2] is Tyrosine-protein kinase Fyn (Homo sapiens) (UniProt P06241). Description: Inhibition of human his-tagged full length Fyn active enzyme using KVEKIGEGTYGVVYK substrate at 100 uM by scintillation counting analysis.
For data set [3], the target named is Proto-oncogene tyrosine-protein kinase Src (Homo sapiens) (UniProt P12931). Description: Inhibition of human his-tagged full length Src active enzyme using KVEKIGEGTYGVVYK substrate at 100 uM by scintillation counting analysis.
Data set [4] is described as follows: Cytotoxicity against african green monkey Vero B cells. Type of data set: cell-based. Particulars: chlorocebus sabaeus. In a few lines: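 Uninfected Vero-B cells treated with compound dilutions; CC50 taken as concentration giving 50% reduction of metabolic activity or cell growth. Read-out by MTS/PMS (yield-assay series) or by 7-day methylene blue staining with microscopic scoring (CPE series, 1:2 dilutions from 100 μg/mL).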

Data set [5] relates to dengue virus type 2. Description: Inhibition of DENV2 His- and FLAG-tagged NS3 and NS5 protein interaction at 500 uM after 1 hr by alphascreen assay.
In data set [6] the test system is dengue virus type 2. Description: Antiviral activity against DENV serotype 2 strain New Guinea V infected in African green monkey Vero B cells assessed as inhibition of virus replication after 4 days by qRT-PCR analysis. The format is functional, organism-based. Particulars: 96 h. In a few lines:
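Vero-B cells, 5×10^4/well, infected one day after seeding with 100 CCID50 DENV-2 NGC for 2 h, then washed 3 times. Cultured 4 days with 5-fold compound dilutions (50–0.08 μg/mL) in medium with 2% FBS. Supernatant viral RNA measured by RT-qPCR; EC50 (50% inhibition of RNA replication) found by logarithmic interpolation.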
(In general: Quantitative PCR measures a nucleic acid by following its amplification.)

The nature of data set [7]: Selectivity index, ratio of CC50 for African green monkey Vero B cells to EC50 for DENV serotype 2 strain New Guinea V.
Data set [8] addresses Tyrosine-protein kinase Fyn (Homo sapiens) (UniProt P06241). Description: Inhibition of human his-tagged full length Fyn active enzyme using KVEKIGEGTYGVVYK substrate by scintillation counting analysis.
In data set [9] the target is Proto-oncogene tyrosine-protein kinase Src (Homo sapiens) (UniProt P12931). Description: Inhibition of human his-tagged full length Src active enzyme using KVEKIGEGTYGVVYK substrate by scintillation counting analysis.
In a further data set the test system is Dengue virus. Description: Antiviral activity against DENV by CPE-reduction assay. The format is functional, organism-based. A digest of the protocol:
as §1

Data set [10] has as its system dengue virus type 2. Description: Ratio of ribavirin EC50 to compound EC50 for DENV serotype 2 strain New Guinea V infected in African green monkey Vero B cells assessed as inhibition of virus-induced cytopathogenic effect after 7 days. The format is functional.
The test system of data set [11] is dengue virus type 2. Description: Inhibition of DENV2 His- and FLAG-tagged NS3 and NS5 protein interaction at 50 uM after 1 hr by alphascreen assay. A digest of the protocol:
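Wheat-germ cell-free expressed HF-NS3 (or HF-DHFR as negative control) and GST-tagged biotinylated NS5, 25 nM each, incubated 1 h at room temperature with compound (0.5% DMSO) in Tris pH 7.5/NaCl/MgCl2/DTT/BSA/Tween-20 buffer. Then anti-FLAG IgG, protein A acceptor and streptavidin donor beads added for 1 h; luminescence expressed as % of DMSO control, n=2.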
For orientation: Alpha assays give light when donor and acceptor beads are brought close together.

Data set [12] deals with dengue virus type 2. Description: Antiviral activity against DENV serotype 2 strain New Guinea V infected in African green monkey Vero B cells assessed as RNA replication after 4 days by RT-qPCR analysis. The format is functional, organism-based. A digest of the protocol:
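Vero-B cells (5×10^4/well) infected 2 h with DENV-2 NGC (100 CCID50), washed 3×, then cultured 4 days with 5-fold serial compound dilutions (50 – 0.08 μg/mL) in MEM with 2% FBS. Viral RNA in supernatant quantified by RT-qPCR; EC50 (50% inhibition of viral RNA replication) by logarithmic interpolation.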

[13] abbreviates: Dengue virus, New Guinea V, Vero, 168 h, read-out: EC50.

Chain of Tyrosine-protein kinase Fyn (Homo sapiens) (P06241 2-537 limits assumed): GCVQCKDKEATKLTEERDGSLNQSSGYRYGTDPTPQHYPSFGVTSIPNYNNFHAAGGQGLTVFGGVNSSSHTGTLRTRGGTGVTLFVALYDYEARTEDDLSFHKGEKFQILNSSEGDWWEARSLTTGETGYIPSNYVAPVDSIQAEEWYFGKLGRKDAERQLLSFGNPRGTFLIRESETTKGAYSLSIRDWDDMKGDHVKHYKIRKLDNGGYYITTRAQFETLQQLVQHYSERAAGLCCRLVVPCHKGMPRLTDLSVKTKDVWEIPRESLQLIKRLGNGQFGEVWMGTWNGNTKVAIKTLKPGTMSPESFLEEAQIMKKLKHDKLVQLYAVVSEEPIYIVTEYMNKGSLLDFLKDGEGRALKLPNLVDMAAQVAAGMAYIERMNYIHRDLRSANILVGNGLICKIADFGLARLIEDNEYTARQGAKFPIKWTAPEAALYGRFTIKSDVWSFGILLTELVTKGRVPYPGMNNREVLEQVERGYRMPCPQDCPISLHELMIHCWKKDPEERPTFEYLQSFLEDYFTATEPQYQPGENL
Chain of Proto-oncogene tyrosine-protein kinase Src (Homo sapiens) (P12931 2-536 limits assumed): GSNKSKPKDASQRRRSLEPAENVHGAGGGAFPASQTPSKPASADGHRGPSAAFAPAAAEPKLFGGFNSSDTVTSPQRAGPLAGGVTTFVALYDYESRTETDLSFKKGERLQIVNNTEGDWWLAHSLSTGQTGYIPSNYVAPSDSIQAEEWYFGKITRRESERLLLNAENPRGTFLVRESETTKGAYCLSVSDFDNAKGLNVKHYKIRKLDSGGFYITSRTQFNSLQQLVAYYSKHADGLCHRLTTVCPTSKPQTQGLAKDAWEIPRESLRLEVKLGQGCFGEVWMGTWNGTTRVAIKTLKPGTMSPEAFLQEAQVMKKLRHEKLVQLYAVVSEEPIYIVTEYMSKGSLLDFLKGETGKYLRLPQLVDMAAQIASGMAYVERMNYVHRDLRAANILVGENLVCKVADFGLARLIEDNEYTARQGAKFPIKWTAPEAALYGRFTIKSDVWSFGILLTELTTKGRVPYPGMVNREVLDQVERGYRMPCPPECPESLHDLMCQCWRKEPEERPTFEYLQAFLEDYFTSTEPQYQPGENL

On to `COc1ccc2c(Nc3ccc(N4CCN(C)CC4)cc3)c(C#N)cnc2c1`, for which the EC50 entry in the data set with dengue virus type 2 [1] (vero) is listed as “Not Active”. For the same compound, the inhibition result in data set [2] and in [3] was “inactive” throughout. The compound further registered a CC50 in data set [4] of 7.9 µM.
Consider `Cc1cc(OCc2ccc(F)cc2F)cc(=O)n1Cc1cn(Cc2cccc(Br)c2)nn1`, for which the EC50 result with dengue virus type 2 [1] (vero) is “Not Active”. The compound also showed a CC50 in data set [4] of 36 µM.
Take `CC(=O)c1ccc(Nc2nc(NCCC(C)C)nc3[nH]cnc23)cc1`: the inhibition entry in the data set with dengue virus type 2 [5] was “Active”. Besides, the 50% effective concentration (EC50) in the data set on dengue virus type 2 [6] came to 59 µM. For the same compound, the “Ratio CC50/EC50” value in [7] is on record as 1. The compound also displayed a CC50 in data set [4] of 85 µM.
With `COc1cc2ncc(C#N)c(Nc3ccc(Cl)cc3Cl)c2cc1OC`, the EC50 with dengue virus type 2 [1] (setting [13]) is less than 5.7 µM. The ID50 worked out at 0.22 µM in data set [8] and 0.03 µM in data set [9]. For the same compound, in data set [4], the CC50 is less than 5.7 µM.
On to `NC(=O)c1ncn([C@@H]2O[C@H](CO)[C@@H](O)[C@H]2O)n1` [RIBAVIRIN], for which the EC50 in the data set on dengue virus type 2 [6] stood at 42 µM. The “Ratio CC50/EC50” value in [7] was greater than 10. The midpoint of cytotoxicity in [4], the CC50, lay at 409 µM.
Turning to `COc1ccc(Cn2c(C)cc(OCc3cccc(F)c3)cc2=O)cc1`, the EC50 in the data set with dengue virus type 2 [1] (setting [13]) was less than 6.4 µM. Besides, the inhibition entry in data set [2] and in data set [3] was “inactive” each time. In data set [4], this compound displayed a 50% cytotoxic concentration (CC50) of less than 6.4 µM.
Regarding `NS(=O)(=O)c1ccc(Nc2nc(N3CCOCC3)nc3[nH]cnc23)cc1`, the EC50 result in the data set with dengue virus type 2 [1] (vero) is on record as “Not Active”. Further, in the data set on dengue virus type 2 [5], the inhibition result was “Active”. Further, the ID50 worked out at 0.5 µM in [8] and 0.9 µM in [9]. The midpoint of cytotoxicity in data set [4], the CC50, lay at 373 µM.
The compound `Cc1nc(Nc2ncc(C(=O)Nc3c(C)cccc3Cl)s2)cc(N2CCN(CCO)CC2)n1` [DASATINIB] registered a concentration giving a half-maximal response (EC50) in the data set with Dengue virus of 1 µM.
In the case of `NS(=O)(=O)c1ccc(Nc2nc(N3CCN(CCO)CC3)nc3[nH]cnc23)cc1`, the EC50 result in the data set on dengue virus type 2 [1] (vero) was “Not Active”. Besides, in the data set on dengue virus type 2 [5], the inhibition result is “Active”. The values for the ID50 in data set [8] and in data set [9] were 4.8 µM and 7.4 µM, respectively.
Consider `OCCN1CCN(c2nc(Nc3ccccc3)c3nc[nH]c3n2)CC1`, for which the half-maximal effective concentration (EC50) entry in the data set with dengue virus type 2 [1] (vero) was “Not Active”. Also, in the data set on dengue virus type 2 [5], the inhibition entry is “Active”. Also, the ID50 in [8] and in [9] was 4.2 µM throughout. This compound also yielded a CC50 in data set [4] of 474 µM.
As to `Cc1cc(OCc2ccc(F)cc2F)cc(=O)n1Cc1cn(Cc2cccc(C(F)(F)F)c2)nn1`, the EC50 entry in the data set on dengue virus type 2 [1] (vero) was “Not Active”. Moreover, the inhibition result in data set [2] and in [3] was “inactive” in each case. The compound further yielded a CC50 in data set [4] of 40 µM.
Take `Oc1cccc(Nc2nc(NCc3ccccc3)nc3[nH]cnc23)c1`: the inhibition result with dengue virus type 2 [5] was “Active”. Also, the ID50 in data set [8] worked out at 4.1 µM; in data set [9], 3.7 µM. In addition, the EC50 with dengue virus type 2 [6] was found to be 69 µM. Moreover, the “Ratio CC50/EC50” value in data set [7] is greater than 2. The same compound showed a CC50 in data set [4] greater than 150 µM.
For the compound `CNc1nc(Nc2ccc(C(C)=O)cc2)c2nc[nH]c2n1`, in the data set with dengue virus type 2 [5], the inhibition entry was “Active”. For the same compound, in the data set on dengue virus type 2 [6], the concentration for a half-maximal effect (EC50) worked out at 42 µM. Further, in [7], the “Ratio CC50/EC50” value is given as greater than 4. The compound further had a CC50 in [4] greater than 177 µM.
In data set [4], `NS(=O)(=O)c1ccc(Nc2nc(N3CCN(CCO)CC3)nc3nc[nH]c23)cc1` registered a CC50 of 437 µM.
For the compound `CNc1nc(Nc2cccc(O)c2)c2nc[nH]c2n1`, in the data set on dengue virus type 2 [10], the “Ratio EC50” value amounted to 10. In addition, the inhibition result in the data set on dengue virus type 2 [5] is “Active”. Also, the inhibition in the data set on dengue virus type 2 [11] is 33%; in the data set on dengue virus type 2 [12] it was “Dose-dependent effect”. Besides, the ID50 came out at 3.6 µM in data set [8] and 4.9 µM in [3]. Further, the EC50 in the data set on dengue virus type 2 [6] was determined as 5.3 µM. In data set [7], the “Ratio CC50/EC50” value was 32. The cytotoxic concentration (CC50) in data set [4] was 168 µM.
On to `CN1CCN(CCOc2cc(OC3CCOCC3)c3c(Nc4c(Cl)ccc5c4OCO5)ncnc3c2)CC1` [SARACATINIB], for which a half-maximal effect with Dengue virus (EC50) was put at 6 µM.
Regarding `CC(C)CCNc1nc(Nc2cccc(O)c2)c2nc[nH]c2n1`, in the data set with dengue virus type 2 [5], the inhibition result is “Active”. Moreover, the ID50 in [8] and in data set [9] was 1.7 µM throughout. The EC50 in the data set with dengue virus type 2 [6] was 20 µM. The “Ratio CC50/EC50” value in [7] was 8. For the same compound, the cytotoxic concentration (CC50) in data set [4] is 151 µM.
Consider `CC(=O)c1ccc(Nc2nc(NCCO)nc3[nH]cnc23)cc1`, for which, in the data set with dengue virus type 2 [5], the inhibition entry is “Active”. Besides, in the data set on dengue virus type 2 [6], the 50% effective concentration (EC50) amounted to 72 µM. For the same compound, the “Ratio CC50/EC50” value in data set [7] worked out at 2. Besides, in data set [4], half-maximal cytotoxicity (CC50) was put at 160 µM.
`COc1ccc2c(Nc3ccc(Cl)cc3Cl)c(C#N)cnc2c1`: in the data set with dengue virus type 2 [1] (vero), the concentration giving a half-maximal response (EC50) result was “Not Active”. The ID50 in data set [8] is 2 µM; in data set [9] it was 0.2 µM. In data set [4], the midpoint of cytotoxicity, the CC50, lay at 19 µM.
